Source: PubChem BioAssay (Broad Institute)
GSK3A inh: blockers of GSK3A enzyme activity – biochemical, luminescence, cell-free homogeneous, HTS, primary screen | Glycogen synthase kinase-3 alpha (Homo sapiens), P49840 | GSK-3 alpha kinase, ADP-Glo luminescence, 60 min | inhibition, % at 10 µM | hit rate 0.1% among 320,000 | AID 2650, 2010;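 active = more than half of replicates show inhibition above 20%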;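 note: GST-tagged GSK-3 alpha with peptide substrate and 25 µM ATP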
CDK5 p35 inh: inhibitors of human CDK5/p35 kinase, primary screen, biochemical, single concentration; inhibition, % at 10 µM; Cyclin-dependent kinase 5 (Homo sapiens) + Cyclin-dependent kinase 5 activator 1 (Homo …; hit rate 0.01% among 330,000; AID 488839, 2010; Recombinant CDK5/p35, ADP-Glo luminescence, 60 min;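 active = highest replicate inhibition of at least 50% and at least 75% of replicates reaching 50%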
Target sequence (Q00535 whole entry, looked up): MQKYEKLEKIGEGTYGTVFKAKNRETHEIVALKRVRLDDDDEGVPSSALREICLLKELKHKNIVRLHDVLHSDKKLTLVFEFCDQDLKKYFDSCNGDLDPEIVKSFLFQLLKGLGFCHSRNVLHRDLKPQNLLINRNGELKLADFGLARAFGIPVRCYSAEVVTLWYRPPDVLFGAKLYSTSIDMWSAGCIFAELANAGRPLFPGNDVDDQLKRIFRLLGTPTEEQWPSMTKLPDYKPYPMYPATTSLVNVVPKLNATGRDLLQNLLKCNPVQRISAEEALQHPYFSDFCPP
Target sequence (Q15078 whole entry, looked up): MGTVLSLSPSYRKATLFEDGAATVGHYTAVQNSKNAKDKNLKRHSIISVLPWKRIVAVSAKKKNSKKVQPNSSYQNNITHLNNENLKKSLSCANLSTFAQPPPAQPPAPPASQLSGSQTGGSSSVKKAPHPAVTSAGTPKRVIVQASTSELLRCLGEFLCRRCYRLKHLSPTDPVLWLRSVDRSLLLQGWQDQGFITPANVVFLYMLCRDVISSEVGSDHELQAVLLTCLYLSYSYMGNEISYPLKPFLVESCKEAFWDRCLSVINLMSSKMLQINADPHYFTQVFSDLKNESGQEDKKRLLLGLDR
GSK3B inh: human GSK3beta kinase inhibitors, primary screen, biochemical, cell-free homogeneous, HTS | hit rate 0.038% among 300,000 | GST-GSK3beta kinase, ADP-Glo luminescence, 60 min; stronger effect = lower value | Glycogen synthase kinase-3 beta (Homo sapiens), P49841 | activity score (negative = inhibition), % at 10 µM;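 active = more than half of replicate wells score below -50%, meaning over 50% inhibition versus plate controls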
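Assay system: GST-fused GSK3beta enzyme, cell-free / Medium: Tris pH 7.5 buffer with MgCl2, DTT, BSA, heparin / Also added: peptide substrate plus 25 µM ATP (final) / Compound: 10 µM single point / Timing: kinase reaction with compound 60 min at room temperature / Detection: ADP-Glo luminescence / Benchmarks: DMSO neutral wells and GW8510 at 20 µM as positive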
STK33 kinase inh: inhibitors of purified STK33 kinase, primary screen, biochemical, ADP-Glo luminescence, homogeneous, cell-free; Serine/threonine-protein kinase 33 (Homo sapiens), Q9BYT3; inhibition, % at 10 µM; hit rate 0.073% among 320,000; MBP phosphorylation;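 active = inhibition at or above 25%, using the most active replicate where run in duplicate; inactive = inhibition below 25%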
DYRK1A inh: rat Dyrk1A kinase inhibitors, primary screen, biochemical, single point, plate reader; inhibition, % at 12.5 µM; ADP-Glo luminescence, NFATc1 peptide; hit rate 0.43% among 310,000; AID 504441, 2011; in the data active = inhibition above about 50%
Hits are given with their value; 0 = inactive; - = no result given. Only a selection was taken, and hits are over-represented in it overall.

SMILES	GSK3A inh	CDK5 p35 inh	GSK3B inh	STK33 kinase inh	DYRK1A inh
COCCCNc1nc(N)c([N+](=O)[O-])c(NC2CCCCC2)n1	60	0	0	0	0
CC(=O)C1=C(S(=O)(=O)c2ccc(C)cc2)CS(=O)(=O)C1	-	0	0	-	0
Cc1nc(SCC(=O)N2CCN(c3ccccn3)CC2)c(C#N)c(C)c1C	0	0	-	0	-
O=C(COc1ccccc1[N+](=O)[O-])N/N=C/c1ccncc1	0	0	0	0	0
COCCCNc1nc(N)c([N+](=O)[O-])c(N2CCCCCC2)n1	54	0	0	0	0
CC(C)c1nnc(SCC(=O)N2CCc3ccccc32)n1N	0	0	0	0	-
CSc1nsc(SCC(=O)Nc2ccc(C(N)=O)cc2)n1	0	0	0	0	0
CCN(CC)CCCNc1nc(N)c([N+](=O)[O-])c(NCCO)n1	0	0	0	0	0
CN(C1CCCCC1)S(=O)(=O)CCNC(=O)c1ccccc1	0	0	0	0	0
Nc1nc(Nc2cccc(Cl)c2)nc(NCc2ccco2)c1[N+](=O)[O-]	0	0	0	0	0
CC(C)CNC(=O)c1ccc(Cl)c(N)c1	0	-	0	0	-
O=C(CSc1ccccc1)Nc1ccc2c(c1)C(=O)NC2=O	60	0	0	0	0
CCCCn1c(N)c(N(CC(C)C)C(=O)c2cc(S(=O)(=O)N3CCOCC3)ccc2Cl)c(=O)[nH]c1=O	0	0	0	0	0
CN1CCCC1CCNc1ccc2sc3ccccc3c(=O)c2c1 (centres undefined)	0	0	0	44	0
O=C(O)c1ccc(N=Cc2c(O)ccc3oc4c(c23)CCCC4)cc1	0	0	0	46	-
O=c1c2ccccc2sc2ccc(NCCCN3CCOCC3)cc12	0	0	0	57	0
Cc1ccc2nc(C(F)(F)F)c(C#N)c(N)c2c1	0	95	0	0	0
CN1CCN(c2ccc(NC(=O)c3ccc(-c4cccc([N+](=O)[O-])c4)o3)cc2)CC1	0	0	0	36	0
CCOc1ccc(-c2ccc(SC)nn2)cc1	0	0	0	31	56
Nc1nc(NCCO)nc(N2CCCCCC2)c1[N+](=O)[O-]	54	0	0	0	0
Cc1cc(C)c2nc(C(F)(F)F)c(C#N)c(N)c2c1	0	0	0	0	0
CCOc1cc(/C=C(\C#N)c2[nH]nc(N)c2C#N)ccc1O	0	0	0	35	0
O=C1CC(c2ccc(O)cc2)Oc2cc(O)cc(O)c21 (centres undefined)	0	0	0	0	0
Cc1cc(N2CCCCC2)nc(SCC(=O)c2ccccc2)n1	0	0	0	0	0
Cc1ccc(S(=O)(=O)CCSc2n[nH]c(=O)n2-c2ccc3c(c2)OCCO3)cc1	77	0	0	0	-
SMILES	GSK3A inh	CDK5 p35 inh	GSK3B inh	STK33 kinase inh	DYRK1A inh
Cc1[nH]nc2c1C(c1cccc(O)c1)C1=C(CC(C)(C)CC1=O)N2 (centres undefined)	97	0	-92	0	0
CCCCCCC(=O)Nc1nc(C)c(-c2csc(Nc3ccc(Cl)cc3)n2)s1	0	0	0	0	57
CCOc1ccc(-c2ccc(SCC(=O)Nc3nnc(CC)s3)nn2)cc1	0	0	0	0	0
Cc1c(C#N)c(O)[nH]c(=O)c1N=Nc1ccc(Cl)c(C(=O)O)c1	0	0	0	0	0
OCCC1CN(CC(c2ccccc2)c2ccccc2)CCN1C1CCCC1 (centres undefined)	0	0	0	0	0
CC1(C)Cc2c(sc3c2C2=NCCN2C=N3)CS1	54	0	0	0	0
O=C(N1CCC(n2nc(-c3ccccc3)oc2=O)CC1)C1(c2ccccc2)CC1	0	0	0	0	0
COc1ccc(C(=O)Nc2ccc3c(c2)nc(CCNC(=O)c2ccco2)n3C)cc1	0	0	0	0	0
C=CC(=O)Nc1ccc(Nc2nc(NC3CCC(N(C)C)CC3)nc3c2ncn3C(C)C)cc1 (centres undefined)	0	95	-	81	93
Cc1cc2oc3cc(NCCC4CCCN4C)ccc3c(=O)c2cc1C (centres undefined)	0	0	0	0	0
COc1ccc(Nc2nc(N)c([N+](=O)[O-])c(NCc3ccccc3)n2)cc1	0	0	0	0	0
C[C@H]1CN([C@@H](C)CO)C(=O)c2cccc(NC(=O)c3cnccn3)c2O[C@@H]1CN(C)S(=O)(=O)c1ccc(F)cc1	55	0	-	0	0
Nc1cc(C(=O)O)c(N)c2c1C(=O)c1ccccc1C2=O	55	0	0	77	0
Cn1ccc(NS(=O)(=O)c2cc(Br)ccc2Br)n1	0	0	-	0	0
COc1cc2cccc(OC)c(=O)c2c(O)c1OC	0	0	0	0	0
Cc1ccc(-n2nnnc2CSc2nnc(-c3ccc(O)cc3)o2)cc1	67	0	0	0	0
Nc1nc(NCCc2ccccc2)nc(NCCO)c1[N+](=O)[O-]	93	0	0	0	0
Nc1nc(NCC2CCCO2)nc(Nc2ccc(Cl)cc2)c1[N+](=O)[O-] (centres undefined)	0	0	0	0	0
Nc1nc(NCCCN2CCOCC2)nc(Nc2ccc(Cl)cc2)c1[N+](=O)[O-]	57	-	0	0	-
O=Nc1c(O)c2ccccc2c2ccccc12	0	0	0	0	54
Nc1ncc(-c2ccccc2)c(-c2ccc(O)cc2O)n1	60	0	0	0	0
Cc1ccnc(NC(=O)CCC(=O)N(CC(=O)NCc2ccccc2)Cc2cccs2)c1	51	0	0	0	0
Cc1c(C#N)c(O)[nH]c(=O)c1N=Nc1ccc(S(N)(=O)=O)cc1	79	0	-76	0	0
N#C/C(=C/c1ccc(O)cc1)C(=O)NCc1ccc(Cl)cc1	0	0	0	0	0
Nc1nc(NCCCN2CCOCC2)nc(Nc2cccc(Cl)c2)c1[N+](=O)[O-]	78	0	-77	0	0
SMILES	GSK3A inh	CDK5 p35 inh	GSK3B inh	STK33 kinase inh	DYRK1A inh
CN1C(=O)c2c(sc3c2CC(C)(C)SC3)N2CCN=C12	-	0	0	-	0
Cc1[nH]nc2c1C(c1ccc(F)cc1)C1=C(CC(C)(C)CC1=O)N2 (centres undefined)	0	0	-56	-	0
CCOc1ccc(NC(c2ccccc2)P(=O)(OC)OC)cc1 (centres undefined)	0	0	0	0	-
Cc1ccc(Nc2nc(NCCCN3CCOCC3)nc(N)c2[N+](=O)[O-])cc1C	-	0	0	-	0
O=C1c2cccc3cccc(c23)C(=O)C1(O)O	0	0	0	0	79
CN(C)CCCNc1nc(N)c([N+](=O)[O-])c(NCCO)n1	50	0	0	0	0
CC(=O)c1ccc2noc(-c3ccccc3)c2c1	0	0	0	0	0
CS(=O)(=O)c1cccc(NC(=O)C2CCCN2S(=O)(=O)c2ccc(F)cc2)c1 (centres undefined)	0	0	0	0	0
